This note sets out measurements from ChEMBL document CHEMBL1140302, “Pyrrolo[1,5]benzoxa(thia)zepines as a new class of potent apoptotic agents. Biological studies and identification of an intracellular location of their drug target” (J Med Chem, 2005).

The subject of one assay is HL-60. Description: Percent apoptotic activity of compound in human acute myelocytic leukemia HL-60 cells at 10 uM for 16 h. The format is functional. The procedure, abridged:
(§1)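 Seeded at 3 × 10⁵ cells/mL and given compound at 10 µM final from ethanol stock (vehicle 1% ethanol) for 16 h. Cytospin, RapiDiff staining, then ~300 cells counted by light microscopy (shrinkage, blebbing, nuclear condensation/fragmentation) for percent apoptosis.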

In another assay the test system is K562. Kind of assay: Percent apoptotic activity of compound in chronic myelogenous leukemia K562 cells at 10 uM for 16 h. The format is functional, Homo sapiens. The procedure, abridged: as §1
The next assay concerns LoVo. Description: In vitro cytotoxic activity of compound against (LoVo) human colon adenocarcinoma cells by sulforhodamine B (SRB) assay. The format is functional, cell-based. In a few lines: (§2)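 Seeded at 1 × 10⁴ cells/well and grown 24 h at 37 °C; LoVo in Ham's F12, MesSa in McCoy's 5A, with 10% heat-inactivated FCS. Exposed 24 h to 10 decreasing concentrations (200–0.5 µM; dissolved in 10% DMSO in water; at least eight replicates each). Washed, 48 h recovery, TCA fixation, sulforhodamine B staining, OD 540 nm. IC50 (± SD) by sigmoidal curve fitting.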
In general terms: Sulforhodamine B stains cellular protein and so reports cell mass.

Assay [1] has as its system Mus musculus. Kind of assay: Effect (30 mg/kg; i.p.) on body weight of BALB/c mice according to the qdx8 schedule; initial weight=21.02 grams. The format is functional. The procedure, abridged: (§3)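 Male Balb/c mice (5-6 weeks old, about 20 g), five per group, dosed ip once daily for 8 consecutive days at 30 mg/kg. Vehicle: Cremophor EL 1:1 with ethanol, then diluted 1:4 in PBS, 10 mL/kg. Vehicle-only control group. Body weight recorded. 24 h after the last dose, retro-orbital blood was taken under CO2 into heparin. RBC, WBC and PLT counted on a cell analyzer. ANOVA and Student's t test.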

A further assay deals with M109. Description: In vitro cytotoxic activity of compound against (M109) mouse lung carcinoma cells by sulforhodamine B (SRB) assay. The format is functional, cell-based.
A further assay concerns NCI-H460. Kind of assay: In vitro cytotoxic activity of compound against human lung carcinoma (NCI-H460) cell lines by sulforhodamine B (SRB) assay. The format is functional, cell-based. The procedure, abridged:
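NCI-H460 seeded at 3 × 10³ cells/well, 24 h at 37 °C, then 24 h drug exposure at 10 decreasing concentrations (200–0.5 µM; drug in 10% DMSO in water; at least eight replicates each). PBS washes, 48 h recovery, TCA fixation, sulforhodamine B staining, bound dye read at 540 nm. IC50 (± SD) from sigmoidal curve fitting.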

A short description of assay [2]: In vitro cytotoxic activity of compound against (MesSa) human uterine sarcoma cells by sulforhodamine B (SRB) assay. The format is functional, cell-based. In a few lines: as §2
The test system of assay [3] is Mus musculus. Description: Effect (30 mg/kg; i.p.) on hematology parameter of BALB/c mice as per the qdx8 schedule. In kind it is functional. In a few lines: as §3
Another assay relates to HT-29. Description: In vitro cytotoxic activity of compound against human colon adenocarcinoma (HT-29) cell line by sulforhodamine B (SRB) assay. In kind it is functional, cell-based.

Molecules are shown by their SMILES.

On to `CCN(CC)C(=O)OC1=C(c2cccc3ccccc23)Sc2ccccc2[N+]2=C1CC=C2`, for which the “Apoptotic Activity” value in the assay on HL-60 came to 12%; in the assay with K562, 7%.
For `COc1ccc(C2=C(OC(=O)N(C)C)C3=[N+](C=CC3)c3ccccc3S2)cc1`, the “Apoptotic Activity” value in the assay on HL-60 and in the assay with K562 was less than 10% each time.
With `CCOC(=O)c1ccc2c(c1)OC(c1cccc3ccccc13)=C(OC(=O)N(C)C)C1=[N+]2C=CC1`, the figures for the “Apoptotic Activity” value in the assay with HL-60 and in the assay with K562 were 49% and 50%, respectively.
The like results for `CN(C)C(=O)OC1=C(c2cccc3ccccc23)Oc2cc(C(=O)O)ccc2-n2cccc21` were, in that order, 0% and 0%.
Regarding `CC(=O)OC1=C(c2cccc3ccccc23)Sc2ccccc2[N+]2=C1CC=C2`, the “Apoptotic Activity” value is listed as 39% in the assay with HL-60 and 41% in the assay with K562.
As for `CC(=O)OC1=C(c2cccc3ccccc23)Oc2ccccc2[N+]2=C1CC=C2`, the figures for the “Apoptotic Activity” value with HL-60 and with K562 were 42% and 43%, respectively.
Turning to `CN(C)C(=O)OC1=C(c2ccc3ccccc3c2)Oc2ccccc2[N+]2=C1CC=C2`, the “Apoptotic Activity” value in the assay with HL-60 and with K562 was 0% each time.
The term IC50 denotes the concentration at which inhibition is half-maximal. Read a high IC50 as weaker potency in that assay. With `CN(C)C(=O)OC1=C(c2cccc3ccccc23)Oc2ccccc2[N+]2=C1CC=C2`, the IC50 was 9200 nM in the assay with LoVo; 1800 nM in the assay with M109; 1700 nM with NCI-H460; 7100 nM in [2]; 1900 nM with HT-29. Moreover, the figures for the “Apoptotic Activity” value in the assay on HL-60 and in the assay with K562 were 44% and 48%, respectively. The Weight with Mus musculus [1] is 20.8 g. Moreover, the PLT in the assay on Mus musculus [3] is 354 10E3/mm3. Further, the RBC in the assay with Mus musculus [3] was 9.45 10E6/mm3. Besides, the WBC in the assay on Mus musculus [3] was 7.03 10^3/mm³.
Regarding `CN(C)C(=O)OC1=C(c2cccc3ccccc23)Sc2ccccc2[N+]2=C1CC=C2`, the figures for the “Apoptotic Activity” value in the assay with HL-60 and with K562 were 40% and 39%, respectively.
The like results for `O=C(OC1=C(c2cccc3ccccc23)Sc2ccccc2[N+]2=C1CC=C2)c1ccncc1` were, in that order, 55% and 27%.
Regarding `COc1ccc(C2=C(OC(=O)c3ccncc3)C3=[N+](C=CC3)c3ccccc3S2)cc1`, the “Apoptotic Activity” value came out at 31% with HL-60 and 32% with K562.
Take `CCCCC(=O)OC1=C(c2cccc3ccccc23)Oc2ccccc2[N+]2=C1CC=C2`: the “Apoptotic Activity” value in the assay with HL-60 and in the assay with K562 was 0% in each case.
Turning to `CCCCCC(=O)OC1=C(c2cccc3ccccc23)Oc2ccccc2[N+]2=C1CC=C2`, the “Apoptotic Activity” value in the assay on HL-60 and in the assay on K562 was 0% throughout.
On to `CC(=O)OC1=C(c2ccccc2)Oc2ccccc2[N+]2=C1CC=C2`, for which the “Apoptotic Activity” value with HL-60 and with K562 was 0% throughout.
